# Sampled rows, rich in hits. Any-hit rate of the full collection: about 1.8%.
# Hck Nef HTS – blocks Nef-activated human Hck kinase | P08631 | Recombinant Hck-YEEI plus Nef, Z-Lyte FRET kinase assay | inhibition, % at 20 µM | 0.68% of 220,000 active | AID 463187;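 active means Hck-Nef kinase inhibition above about 50%, limit read from the data; inactive means inhibition below that limit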
# Runt-SMMHC FRET – inhibitors of human RUNX1 Runt domain binding to CBFb-SMMHC; AID 1434; inhibition, % at 20 µM; Q01196+Q13951; Cerulean-Runt/Venus-CBFb-SMMHC FRET ratio 530/480, 1 h; 0.74% of 220,000 active;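 active means mean inhibition across duplicate retests at 20 µM reaching about 50%, limit read from the data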;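 further: inhibitors lower the FRET ratio by blocking Runt binding to CBFb-SMMHC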
# Target sequence (Q01196 whole entry, looked up, the tested form may be a part): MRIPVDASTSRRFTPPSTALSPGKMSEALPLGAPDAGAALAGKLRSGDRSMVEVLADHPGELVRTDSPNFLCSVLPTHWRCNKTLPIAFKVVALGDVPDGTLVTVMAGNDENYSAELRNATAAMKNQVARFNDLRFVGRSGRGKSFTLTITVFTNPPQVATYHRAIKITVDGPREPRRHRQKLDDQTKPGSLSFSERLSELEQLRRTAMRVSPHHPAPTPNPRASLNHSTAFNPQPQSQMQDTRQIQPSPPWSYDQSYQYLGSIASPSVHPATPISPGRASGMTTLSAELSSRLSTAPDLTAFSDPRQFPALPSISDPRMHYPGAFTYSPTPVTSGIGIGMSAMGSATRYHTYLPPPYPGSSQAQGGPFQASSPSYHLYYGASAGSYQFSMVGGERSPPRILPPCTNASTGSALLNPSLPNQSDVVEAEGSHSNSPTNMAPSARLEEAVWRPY
# Target sequence (Q13951 whole entry, looked up, the tested form may be a part): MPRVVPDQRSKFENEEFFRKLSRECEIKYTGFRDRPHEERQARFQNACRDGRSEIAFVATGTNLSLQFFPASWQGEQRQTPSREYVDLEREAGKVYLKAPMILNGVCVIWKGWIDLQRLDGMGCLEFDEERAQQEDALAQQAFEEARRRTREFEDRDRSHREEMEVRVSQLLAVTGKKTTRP
# Runt-CBFb FRET – inhibitors of human RUNX1 Runt domain binding to CBFb; 0.46% of 220,000 active; Cerulean-Runt/Venus-CBFb FRET ratio 530/480, 1 h; AID 1496; inhibition, % at 20 µM;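 active means inhibition over about 50% at 20 µM in the single-dose screen, limit read from the data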
#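 Buffer or medium: Tris pH 7.5 buffer with BSA. Assay system: Cerulean-labeled Runt domain protein. Amount: each fluorescent fusion protein 100 nM. Read-out basis: loss of energy transfer signal. Incubation: 1 h compound exposure, room temperature. Probe or stimulus: Venus-CBFb binding partner, 100 nM. Detection: FRET, excitation 422 nm, emission at 530 and 480 nm.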
# RanGTP-Imp inh – inhibitors of RanGTP-importin-beta interaction, primary screen, biochemical, FRET, CFP-Ran, YFP-importin-beta, homogeneous; 1.1% of 300,000 active; inhibition, % (concentration not given with the values); cell-free CFP-Ran/YFP-importin-beta FRET ratio;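 active means more than half of the replicate wells show a fall in the fluorescence ratio signal beyond about 16%, limit read from the data, passing the limit was not always enough; inconclusive means exactly half of the replicate wells pass the set limit; inactive means fewer than half of replicates pass the limit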
# Hck Nef conf – Hck-Nef kinase inhibition, confirmation; shares compounds with Hck Nef HTS; Recombinant Hck-YEEI:Nef, Z-Lyte FRET kinase assay; calls only at 10 µM; 28% of 1,300 active; AID 463188;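 active means average inhibition of at least 50%, with Z-scores no higher than 3 in both the phospho-tyrosine peptide and fluorescence counterscreens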
# Numbers stand for hits; 0 = inactive; ? = inconclusive; - = not tested or not shown; + = active, no number.
SMILES,Hck Nef HTS,Runt-SMMHC FRET,Runt-CBFb FRET,RanGTP-Imp inh,Hck Nef conf
CCCCn1c(NS(=O)(=O)c2ccccc2)c(S(=O)(=O)c2ccc(C)cc2)c2nc3ccccc3nc21,65.8,53.2,0,51.3,-
CC1=NN(c2cccc(C(=O)O)c2)C(=O)/C1=C\C=C/c1ccccc1,58.5,0,0,0,0
Cc1cc(NCCCn2ccnc2)n2c(nc3ccccc32)c1C#N,64.3,0,0,18.7,-
O=C(Nc1cc(S(=O)(=O)N2CCOCC2)ccc1N1CCCC1)c1ccc2c(c1)S(=O)(=O)c1ccccc1C2=O,65.0,0,0,0,0
O=C(Nc1nc2ccc(S(=O)(=O)N3CCCC3)cc2s1)c1ccccn1,56.9,0,0,0,0
N=c1c2c(-c3ccccc3)c(-c3ccccc3)oc2ncn1CCCN1CCOCC1,0,0,0,0,-
CCOc1ccc(C(=O)NCC(=O)N2CCN(c3ccccc3O)CC2)cc1,-,-,-,0,-
COc1ccc(N=Nc2c(C)[nH][nH]c2=O)cc1,59.8,0,0,0,0
CCNC(=S)N/N=C/c1sc(N2CCCCC2)nc1-c1cccs1,0,0,0,0,-
CC(=O)c1ccc2c(c1)C1C=CCC1C(C(=O)O)N2 (configuration not stated),73.6,0,0,-,+
COc1cc(C2NC(=O)NC(c3ccccc3)=C2C(C)=O)cc(Cl)c1OCC(=O)O (configuration not stated),0,0,0,0,-
Cc1cc(=O)oc2c(C)c(OC(=O)c3ccco3)ccc12,-,-,-,0,-
COc1ccc2oc(=O)c(C(=O)NCC3CCCO3)cc2c1 (configuration not stated),0,0,0,0,-
O=C1c2cccc3cc([N+](=O)[O-])cc(c23)C(=O)N1/N=C/c1ccc(O)cc1O,55,0,0,0,+
CCOC(=O)/C(C#N)=C/c1c(Oc2cc(C)cc(C)c2)nc2ccccn2c1=O,0,0,0,0,-
Brc1ccc(Nc2ncnc3[nH]ncc23)cc1,51.1,0,0,0,0
Oc1ccc(/C=N/NC(=S)Nc2cccnc2)c(O)c1O,100.0,0,0,0,+
CCCCn1c(=NC(=O)c2ccco2)c(C(=O)OCC)cc2c(=O)n3ccccc3nc21,0,0,0,0,-
Cc1ccc(-c2nc(C)sc2CC(=O)OCC(=O)Nc2ccc(F)c(Cl)c2)cc1,-,-,-,0,-
NS(=O)(=O)c1ccc(N2N=C(c3ccc(Br)cc3)CC2c2ccc(F)cc2)cc1 (configuration not stated),117,0,0,23,0
COc1ccc(-n2c(SCC(=O)Nc3sc4c(c3C#N)CCCC4)nnc2-c2ccccc2OC)cc1,0,0,0,0,-
O=c1oc2c(CN3CCOCC3)c(O)c(Cl)cc2c2c1CCCC2,79.7,0,104.6,85.3,-
O=C1NN(c2ccccc2)C(=O)/C1=C/c1coc2ccccc2c1=O,88.1,0,0,0,+
Cn1c(=O)c2c(nc3n2CC(O)CN3c2ccc(O)cc2)n(C)c1=O (configuration not stated),-,-,-,0,-
CC(C)C1OC2(C)OC(=N)C1(C#N)C(C#N)(C#N)C2c1ccccc1 (configuration not stated),0,63,0,32,-
SMILES,Hck Nef HTS,Runt-SMMHC FRET,Runt-CBFb FRET,RanGTP-Imp inh,Hck Nef conf
N#CCCN(CCN1CCCC1)S(=O)(=O)c1ccc(-c2ccc([N+](=O)[O-])cc2)cc1,0,0,0,0,-
COc1cccc(/C=C2\CCCCC2=O)c1,-,-,-,0,-
O=C(CSc1nnc(CNC(=O)c2cccc(C(F)(F)F)c2)o1)NC1CCCC1,-,-,-,0,-
O=C(Nc1nccs1)c1cccc(N2C(=O)c3cccc4c([N+](=O)[O-])ccc(c34)C2=O)c1,51.9,0,0,0,+
N=c1c(C(=O)NC2CCCC2)cc2c(=O)n3ccccc3nc2n1Cc1ccccc1,-,-,-,177,-
O=C(CCCN1C(=O)/C(=C/c2ccco2)SC1=S)Nc1cccc(C(=O)O)c1,82,0,0,0,0
Cc1ccc(C(=O)NC(C)c2nc3ccccc3n2CC(=O)Nc2c(C)cc(C)cc2C)cc1 (configuration not stated),57.5,0,0,0,0
COc1ccc(NC(=O)Cn2ncn3nc(-c4ccc(OC)cc4)cc3c2=O)cc1,-,-,-,0,-
COc1ccc(-n2ncc3c2CC(C)(C)CC3NC(=O)c2cn[nH]c2)cc1 (configuration not stated),-,-,-,0,-
CNS(=O)(=O)c1ccc(CCC(=O)N2CCOCC2)cc1,-,-,-,0,-
Cc1nc2ccc3nc(NC(=O)c4ccc5c(c4)OCCO5)sc3c2s1,87.0,0,0,0,+
CCOC(=O)C1C(c2ccc(OC)cc2)N(C)OC1(O)C(F)(F)F (configuration not stated),0,0,0,21.7,-
Cn1c(=O)[nH]c(=O)c2c1nc(N/N=C/C(Br)=C/c1ccccc1)n2CCO,59.6,0,0,?,+
c1ccc(-c2oc3ncnc(NCCN4CCOCC4)c3c2-c2ccccc2)cc1,83,0,0,0,+
Cc1ccc(S(=O)(=O)c2cc3cc(Br)ccc3oc2=O)cc1,0,0,0,0,-
CCOC(=O)c1cc(C(=O)NCc2ccc(Cl)cc2Cl)nn1C,0,0,0,0,-
COc1ccccc1C(=O)NNC(=O)C(=O)NC(C)C,59.3,-,-,0,0
COC(=O)C1=CN(CCOC23CC4CC(CC(C4)C2)C3)C=C(C(=O)OC)C1c1ccsc1,70.1,0,0,0,0
COc1cc(/C=N/NC(=O)CC#N)ccc1Oc1nc(Cl)ncc1F,-,-,-,0,-
Cc1cc(=O)oc2cc(OCC(=O)N3CC(C)OC(C)C3)ccc12 (configuration not stated),0,0,0,0,-
Cc1cc(C)cc(NC(=O)c2ccc(CSc3nnc(C)s3)cc2)c1,101,0,0,0,0
O=c1oc2c(CN3CCOCC3)c(O)c(Cl)cc2c2c1CCC2,158,176,104,-,-
CCCn1c(SCC(=O)N2CCN(CC)CC2)nc2c1c(=O)n(C)c(=O)n2C,-,-,-,0,-
COCCNC(=O)c1ccc(Cn2c(=S)[nH]c3cc4c(cc3c2=O)OCO4)cc1,0,0,0,0,-
CC(=O)c1cccc(-c2ccc3c(=O)[nH]c(Nc4ccccc4)cc3c2)c1,-,-,-,21.6,-
SMILES,Hck Nef HTS,Runt-SMMHC FRET,Runt-CBFb FRET,RanGTP-Imp inh,Hck Nef conf
Cc1cccc(-n2ncc3c2CCCC3NC(=O)CCN2Cc3ccccc3C2=O)c1C (configuration not stated),-,-,-,0,-
CCC(Sc1nc2ccccc2c2nc3ccccc3n12)C(=O)NCc1ccco1 (configuration not stated),70.0,0,0,0,+
Cc1cc(C)c2cc(CN(CCO)Cc3nnnn3Cc3ccccc3)c(=O)[nH]c2c1,85.1,0,0,0,0
CCN(CC)C(=O)Cc1c(O)c2ccccc2[nH]c1=O,56,0,0,0,+
CCC(C)Nc1cc(C)c(C#N)c2nc3ccccc3n12 (configuration not stated),-,-,-,0,-
COC(=O)c1sc(N)c(C(=O)OC)c1COC(=O)[C@@H](NS(=O)(=O)c1cccc(Cl)c1)C(C)C,79.3,0,0,0,+
Cc1cc(-n2ccnc2)n2c(nc3ccccc32)c1C#N,0,0,0,0,-
O=C/C(=C\Nc1ccc(Cl)cn1)c1nc2cc(Cl)ccc2o1,0,0,0,0,-
CC(=O)Oc1ccc(N(c2ccccc2)S(=O)(=O)c2ccc(C)cc2)cc1,0,0,0,0,-
